According to article PMC5621377 (Clinical cancer research : an official journal of the …, 2016):
Read-outs that look alike come from different tables or passages of the source.

Experiments:
[1] = Pharmacokinetics, plasma LC-MS/MS, non-compartmental analysis; assay type: in vivo, human; settings: AUC0–24 on Days 1 and 18/21 of Cycle 1, 600 mg/day dose
Outline: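 Oral daily dosing at 50–1,200 mg/day. On Cycle 1 Days 1 and 18/21, blood was drawn pre-dose and at 0.5, 1, 2, 4, 6, 8 and 24 h, with further trough days. Parent drug and a metabolite in plasma were measured by validated LC-MS/MS (LLOQ 1.0 ng/mL). Non-compartmental analysis was used. Dose proportionality was fitted as ln(Cmax or AUC0–24) = α + β ln(dose). T1/2,acc came from the accumulation ratio; steady state was judged from troughs.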

[2] = tested on: hormone receptor-positive breast cancer; settings: cited from earlier work

metabolite exposure relative to parent drug [1]	SMILES	median progression-free survival ([2]; in combination with fulvestrant)	median progression-free survival ([2]; in combination with letrozole)
approximately 10%	CNC(=O)c1cc2cnc(Nc3ccc(N4CCNCC4)cn3)nc2n1C1CCCC1 [LEQ803]	–	–
–	CC(=O)c1c(C)c2cnc(Nc3ccc(N4CCNCC4)cn3)nc2n(C2CCCC2)c1=O [palbociclib]	improved median progression-free survival	improved median progression-free survival
